According to ChEMBL document CHEMBL4145466, “Design, synthesis, and biological evaluation of novel combretastatin A-4 thio derivatives as microtubule targeting agents” (Eur J Med Chem, 2018):
Activity calls are given as the source filed them. The calls are words filed in the database; no cut-off is given here.

What was measured:
MCF7 = assay: Induction of apoptosis in human MCF7 cells after 24 hrs by FITC Annexin V/propidium iodide staining-based FACScan flow cytometric analysis; assay type: functional, cell-based
In short: (§1)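 After 24 h of compound exposure, 1 × 10^6 cells were labelled with annexin V-FITC and PI for 15 min at 25 °C in the dark. They were read on a FACScan with 488 nm excitation, detecting FITC at 525 nm and PI at 620 nm. Results are mean ± SD of three independent experiments, with Dunnett's test against control.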

HaCaT [1] = assay: Induction of apoptosis in human HaCaT cells after 24 hrs by FITC Annexin V/propidium iodide staining-based FACScan flow cytometric analysis; assay type: cell-based; in short: as §1
A-431 = assay: Induction of apoptosis in human A431 cells after 24 hrs by FITC Annexin V/propidium iodide staining-based FACScan flow cytometric analysis; assay type: functional, cell-based; in short: as §1
Tubulin (Homo sapiens) [2] = target: T1, Tubulin (Homo sapiens) (UniProt P68371+Q9H4B7+P0DPH7+P68366+Q13509+Q71U36+P04350+Q3ZCM7+P07437+P68363+Q9BQE3+Q6PEY2+Q13885+Q9BVA1+Q9BUF5); assay: Inhibition of tubulin polymerization in human A431 cells assessed as micronuclei formation at 1 uM after 24 hrs by Hoechst 33258/FITC staining-based flow cytometric analysis; assay type: cell-based
MDA-MB-231 = assay: Cell cycle arrest in human MDA-MB-231 cells assessed as accumulation of cells at G2/M phase at 0.1 to 1 uM after 24 hrs by propidium iodide staining-based FACS analysis; assay type: functional
In short: (§2)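 Cells were seeded at 5 × 10^5 per well in DMEM with 10% FBS and left overnight, then exposed to 0.1, 0.5 or 1 µM for 24 h. DMSO served as the negative control and 50 nM camptothecin as the positive control. Cells were trypsinized, fixed in 70% ethanol for 30 min at 4 °C, stained with 50 µg/mL PI plus 100 µg/mL RNase A for 30 min in the dark, and analysed by flow cytometry. Results are mean ± SD of three experiments, compared by ANOVA with Dunnett's test.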

Tubulin (Homo sapiens) [3] = target: T1, Tubulin (Homo sapiens); assay: Inhibition of tubulin polymerization in human MDA-MB-231 cells assessed as perturbation in cytoskeleton structure at 1 uM after 24 hrs by Hoechst 33258/FITC staining-based flow cytometric analysis; assay type: cell-based
HeLa [4] = assay: Cytotoxicity against human HeLa cells after 48 hrs by MTT assay; assay type: functional, cell-based
In short: (§3)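 Cells in DMEM with 10% FBS were plated at 2 × 10^4 per well and left overnight, then treated for 48 h at 0.6–20 µM (six concentrations) from 10 mM DMSO stocks. MTT was added for 2 h, and formazan was dissolved in DMSO and read at 570 nm. Viability was expressed as % of control, with IC50 taken from dose-response curves. Results are mean ± SD of three independent experiments.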

HeLa [5] = assay: Induction of apoptosis in human HeLa cells after 24 hrs by FITC Annexin V/propidium iodide staining-based FACScan flow cytometric analysis; assay type: functional, cell-based; in short: as §1
Tubulin (Homo sapiens) [6] = target: T1, Tubulin (Homo sapiens); assay: Inhibition of tubulin polymerization in human SKOV3 cells assessed as perturbation in cytoskeleton structure at 1 uM after 24 hrs by Hoechst 33258/FITC staining-based flow cytometric analysis; assay type: cell-based
In short: (§4)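 Cells seeded at 12.5 × 10^4 per well and exposed to 1 µM compound for 24 h. Nuclei were stained with Hoechst 33258 (10 µg/mL, 30 min, 37 °C), then fixed in 4% formaldehyde/PBS (15 min, RT). Cells were permeabilized with 1% Triton X-100, blocked with 2% BSA/PBS for 1 h, and incubated with anti-α-tubulin-FITC (1:50) overnight at 4 °C. Imaged by fluorescence microscopy.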

Tubulin [7] = assay: Inhibition of tubulin polymerization in human HaCaT cells assessed as micronuclei formation at 1 uM after 24 hrs by Hoechst 33258/FITC staining-based […]; assay type: cell-based; in short: as §4
Tubulin (Homo sapiens) [8] = target: T1, Tubulin (Homo sapiens); assay: Inhibition of tubulin polymerization in human HeLa cells assessed as perturbation in cytoskeleton structure at 1 uM after 24 hrs by ELISA; assay type: cell-based
Tubulin (Homo sapiens) [9] = target: T1, Tubulin (Homo sapiens); assay: Inhibition of tubulin polymerization in human MDA-MB-231 cells assessed as perturbation in cytoskeleton structure at 1 uM after 24 hrs by ELISA; assay type: cell-based
Tubulin (Homo sapiens) [10] = target: T1, Tubulin (Homo sapiens); assay: Inhibition of tubulin polymerization in human MDA-MB-231 cells assessed as micronuclei formation at 1 uM after 24 hrs by ELISA; assay type: cell-based
Tubulin [11] = assay: Inhibition of tubulin polymerization in human HaCaT cells assessed as micronuclei formation at 1 uM after 24 hrs by ELISA; assay type: cell-based
Tubulin (Homo sapiens) [12] = target: T1, Tubulin (Homo sapiens); assay: Inhibition of tubulin polymerization in human SKOV3 cells assessed as perturbation in cytoskeleton structure at 1 uM after 24 hrs by ELISA; assay type: cell-based
Tubulin (Homo sapiens) [13] = target: T1, Tubulin (Homo sapiens); assay: Inhibition of tubulin polymerization in human HeLa cells assessed as perturbation in cytoskeleton structure at 1 uM after 24 hrs by Hoechst 33258/FITC staining-based flow cytometric analysis; assay type: cell-based
Tubulin (Homo sapiens) [14] = target: T1, Tubulin (Homo sapiens); assay: Inhibition of tubulin polymerization in human MCF7 cells assessed as micronuclei formation at 1 uM after 24 hrs by Hoechst 33258/FITC staining-based […] analysis; assay type: cell-based; in short: as §4
Tubulin [15] = assay: Inhibition of tubulin polymerization in human HaCaT cells assessed as perturbation in cytoskeleton structure at 1 uM after 24 hrs by Hoechst 33258/FITC staining-based […]; assay type: cell-based; in short: as §4
Tubulin (Homo sapiens) [16] = target: T1, Tubulin (Homo sapiens); assay: Inhibition of tubulin polymerization in human MCF7 cells assessed as micronuclei formation at 1 uM after 24 hrs by ELISA; assay type: cell-based
HaCaT [17] = assay: Cell cycle arrest in human HaCaT cells assessed as accumulation of cells at G2/M phase at 0.1 to 1 uM after 24 hrs by propidium iodide staining-based FACS analysis; in short: as §2
A549 = assay: Cytotoxicity against human A549 cells after 48 hrs by MTT assay; assay type: functional, cell-based; details: A549, 48 h
SK-OV-3 [18] = assay: Induction of apoptosis in human SKOV3 cells after 24 hrs by FITC Annexin V/propidium iodide staining-based FACScan flow cytometric analysis; assay type: functional, cell-based; in short: as §1
Tubulin (Homo sapiens) [19] = target: T1, Tubulin (Homo sapiens); assay: Inhibition of tubulin polymerization in human HeLa cells assessed as micronuclei formation at 1 uM after 24 hrs by Hoechst 33258/FITC staining-based […] analysis; assay type: cell-based; in short: as §4
Tubulin (Homo sapiens) [20] = target: T1, Tubulin (Homo sapiens); assay: Inhibition of tubulin polymerization in human A431 cells assessed as perturbation in cytoskeleton structure at 1 uM after 24 hrs by ELISA; assay type: cell-based
Tubulin (Homo sapiens) [21] = target: T1, Tubulin (Homo sapiens); assay: Inhibition of tubulin polymerization in human SKOV3 cells assessed as micronuclei formation at 1 uM after 24 hrs by ELISA; assay type: cell-based
Tubulin [22] = assay: Inhibition of tubulin polymerization in human HaCaT cells assessed as perturbation in cytoskeleton structure at 1 uM after 24 hrs by ELISA; assay type: cell-based
Tubulin (Homo sapiens) [23] = target: T1, Tubulin (Homo sapiens); assay: Inhibition of tubulin polymerization in human SKOV3 cells assessed as micronuclei formation at 1 uM after 24 hrs by Hoechst 33258/FITC staining-based flow cytometric analysis; assay type: cell-based; in short: as §4
SK-OV-3 [24] = assay: Cytotoxicity against human SKOV3 cells after 48 hrs by MTT assay; assay type: functional, cell-based; details: SK-OV-3, 48 h; in short: as §3
Tubulin (Homo sapiens) [25] = target: T1, Tubulin (Homo sapiens); assay: Inhibition of tubulin polymerization in human MCF7 cells assessed as perturbation in cytoskeleton structure at 1 uM after 24 hrs by Hoechst 33258/FITC staining-based flow cytometric analysis; assay type: cell-based; in short: as §4
Tubulin (Homo sapiens) [26] = target: T1, Tubulin (Homo sapiens); assay: Inhibition of tubulin polymerization in human A431 cells assessed as micronuclei formation at 1 uM after 24 hrs by ELISA; assay type: cell-based

inhibition (Tubulin (Homo sapiens) [3]) | inhibition (Tubulin (Homo sapiens) [6]) | inhibition (Tubulin (Homo sapiens) [8]) | inhibition (Tubulin (Homo sapiens) [9]) | inhibition (Tubulin (Homo sapiens) [12]) | inhibition (Tubulin (Homo sapiens) [13]) | inhibition (INH) (Tubulin [15]) | Compound | Activity (MCF7) | Activity (HaCaT [1]) | Activity (A-431) | inhibition (Tubulin (Homo sapiens) [2]) | Activity (MDA-MB-231) | IC50 (HeLa [4]) [nM] | Activity (HeLa [5]) | inhibition (INH) (Tubulin [7]) | inhibition (Tubulin (Homo sapiens) [10]) | inhibition (INH) (Tubulin [11]) | inhibition (Tubulin (Homo sapiens) [14]) | inhibition (Tubulin (Homo sapiens) [16]) | Activity (HaCaT [17]) | also measured
Active | Active | Active | Active | Active | Active | Active | COc1ccc(-c2ocnc2-c2cc(OC)c(SC)c(OC)c2)cc1O | Dose-dependent effect | Dose-dependent effect | Dose-dependent effect | Active | Active | 9 | Dose-dependent effect | Active | Active | Active | Active | Active | Toxic | IC50 (A549): > 20000 nM; Activity (SK-OV-3 [18]): Dose-dependent effect; inhibition (Tubulin (Homo sapiens) [19]): Active; inhibition (Tubulin (Homo sapiens) [20]): Active; inhibition (Tubulin (Homo sapiens) [21]): Active; inhibition (INH) (Tubulin [22]): Active; inhibition (Tubulin (Homo sapiens) [23]): Active; IC50 (SK-OV-3 [24]): 250 nM; inhibition (Tubulin (Homo sapiens) [25]): Active; inhibition (Tubulin (Homo sapiens) [26]): Active
Active | Active | Active | Active | Active | Active | Active | COc1ccc(-c2ocnc2-c2cc(Br)c(OC)c(OC)c2)cc1SC | Dose-dependent effect | Dose-dependent effect | Dose-dependent effect | Active | Active | 630 | Dose-dependent effect | Active | Active | Active | Active | Active | Toxic | IC50 (A549): > 20000 nM; Activity (SK-OV-3 [18]): Dose-dependent effect; inhibition (Tubulin (Homo sapiens) [19]): Active; inhibition (Tubulin (Homo sapiens) [20]): Active; inhibition (Tubulin (Homo sapiens) [21]): Active; inhibition (INH) (Tubulin [22]): Active; inhibition (Tubulin (Homo sapiens) [23]): Active; IC50 (SK-OV-3 [24]): 1160 nM; inhibition (Tubulin (Homo sapiens) [25]): Active; inhibition (Tubulin (Homo sapiens) [26]): Active
